GRIN3A LBD mod – NR3A (human) ligand-binding domain modulation | actives 2.5% (n = 340,000) | AID 1259313 | Tm shift relative to glycine control, % at 25 µM | NR3A LBD differential scanning fluorimetry, Tm shift; 0% = protein alone, 100% = glycine-bound protein;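 active = melting temperature shift of at least 10% of the positive control shift, at one fixed dose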
EBI2 block – blocks human EBI2 receptor beta-arrestin signaling; inhibition, % at 5 µM; EBI2 beta-arrestin recruitment, luminescence, 7a,25-OHC stimulated; actives 0.81% (n = 360,000); P32249; AID 651636; in the data active = inhibition above about 38%;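 note: enzyme fragment complementation signal reports receptor beta-arrestin coupling in cells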
Target sequence (P32249 whole entry, looked up, the tested form may be a part): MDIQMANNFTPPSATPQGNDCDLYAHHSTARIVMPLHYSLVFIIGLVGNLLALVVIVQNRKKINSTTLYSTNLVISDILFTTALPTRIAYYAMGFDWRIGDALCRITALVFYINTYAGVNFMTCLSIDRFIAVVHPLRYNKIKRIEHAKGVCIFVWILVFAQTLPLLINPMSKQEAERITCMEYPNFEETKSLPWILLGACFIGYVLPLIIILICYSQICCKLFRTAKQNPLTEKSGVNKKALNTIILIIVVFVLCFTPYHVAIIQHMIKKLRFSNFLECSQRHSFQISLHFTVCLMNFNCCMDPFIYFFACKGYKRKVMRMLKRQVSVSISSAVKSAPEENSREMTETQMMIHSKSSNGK
SENP1 inh – inhibitors of human SENP1 SUMO protease catalytic domain; inhibition, % at 10 µM; actives 0.21% (n = 360,000); recombinant SENP1 catalytic domain, CyPet-SUMO1-YPet FRET cleavage;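 active = inhibition at least 30% at 10 µM, raw YFP signal under a set limit, fluorescence ratio 0.5 to 1.5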
Target sequence (Q9P0U3 419-644 limits assumed): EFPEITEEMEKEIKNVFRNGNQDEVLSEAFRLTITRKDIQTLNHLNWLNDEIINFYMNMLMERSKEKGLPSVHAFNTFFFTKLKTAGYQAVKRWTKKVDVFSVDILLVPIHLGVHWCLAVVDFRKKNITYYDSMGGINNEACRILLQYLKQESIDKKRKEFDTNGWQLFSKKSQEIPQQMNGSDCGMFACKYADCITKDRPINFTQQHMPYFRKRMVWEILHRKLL
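Compound: 10 µM single point, 0.5% DMSO; Test system: hSENP1 catalytic domain, recombinant; Timing: 50 min reaction at room temperature; Technique: FRET, CFP and YFP emission; Control set: no-enzyme wells low, DMSO-plus-enzyme wells high control.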
MPTP inh – inhibitors of mitochondrial permeability transition pore | AID 602449 | actives 1.4% (n = 360,000) | inhibition, % at 10 µM | isolated mouse mitochondria, Ca2+ swelling absorbance, 30 min;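 active = inhibition of 50% or more, scaled per plate between neutral and stimulator controls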
MPTP counter – mitochondrial membrane potential, counter-screen; isolated mitochondria, Rhodamine 123 fluorescence; inhibition, % at 10 µM; actives 78% (n = 5,000); AID 624504; shares compounds with MPTP inh; in the data active = inhibition above about 22%
MPTP abs DR – MPTP inhibition, dose response swelling confirmation. isolated mitochondria swelling, absorbance. shares compounds with MPTP inh. actives 58% (n = 780). IC50, µM; in the data active = IC50 below about 20 µM
MPTP counter DR – MPTP inhibitor counter-screen activity, dose response; shares compounds with MPTP inh; isolated mitochondria counterscreen, fluorescence read-out; IC50, µM; actives 49% (n = 780); in the data active = IC50 below about 80 µM
Of the large screens only hits and unclear results are named; the others gave an inactive call (follow-up assays come after a bar, where shown). Hits are enriched below; roughly 4.4% of the tested compounds scored in any of these assays.

COC(=O)Cc1ccc(NC(=S)NNC(=O)C2CC2)cc1	none
NS(=O)(=O)c1ccc(NC(=S)Nc2cc(Cl)c(Cl)cc2Cl)cc1	MPTP inh 88 | MPTP counter 92
COc1cccc(O)c1CN1CCC(C(=O)Nc2ccc(Oc3cccnc3)cc2)CC1	none
CCOc1ccc(CCNC(=O)COC(=O)c2nc3nc(C)cc(C)n3n2)cc1OCC	none
O=C(Nc1cc(F)ccc1F)N1CCN(c2ccnc3cc(Cl)ccc23)CC1	MPTP inh 59 | MPTP counter 36
CCCN(CC(=O)Nc1cc(Cl)cc(Cl)c1)CC(=O)Nc1ccc(F)c(F)c1F	GRIN3A LBD mod 20.1, MPTP inh 56.9 | MPTP counter 58.8
O=C(c1ccc(NC(=S)Nc2ccc(Cl)c(Cl)c2)cc1)N1CCCC1	GRIN3A LBD mod 15, MPTP inh 103 | MPTP counter 92
COc1ccccc1NS(=O)(=O)c1cc(NC(=S)Nc2cc(C)cc(C)c2)ccc1Cl	GRIN3A LBD mod 20.3, MPTP inh 97.4 | MPTP counter 94.3
CCc1ccc(NC(=O)COC(=O)C2(c3ccc(Cl)cc3)CCCC2)cc1	MPTP inh 65.1 | MPTP counter 75.2
Cc1cc(/C=C2\SC(=S)N(C)C2=O)c(C)n1-c1cccc(O)c1	MPTP inh 66.4 | MPTP counter 65.7
CCN1C(=N)N(c2ccccc2)C(=O)C(CC)(CC)C1=O	none
Cc1sc2ncnc(N3CCN(S(=O)(=O)c4ccccc4)CC3)c2c1C	MPTP inh 94 | MPTP counter 89
Cc1onc(-c2c(F)cccc2Cl)c1C(=O)OCc1cnc(Cl)s1	MPTP inh 52 | MPTP counter inactive | MPTP abs DR inactive | MPTP counter DR 66
Cc1ccc(-c2nc3cc(N)ccc3o2)cc1	none
COC(=O)NC(NC(=S)Nc1ccc([N+](=O)[O-])cc1)C(Cl)(Cl)Cl (stereo not drawn)	MPTP inh 93 | MPTP counter 80
O=C(CCC1CCCC1)NCCS(=O)(=O)N1CCN(c2ccccc2)CC1	none
CC(=O)c1ccc(NC(=O)c2cccc(NC(=O)c3ccccc3)c2)cc1	none
Cc1cc(=O)[nH]c(SCC(=O)Nc2ccc(Br)cc2)c1C#N	MPTP inh 96 | MPTP counter 90
COc1ccc(C2/C=C\CN(C(=O)Nc3ccccc3)CC(=O)N2Cc2ccc(F)cc2)cc1 (stereo not drawn)	none
Clc1nssc1=Nc1ccc(Br)cc1	none
O=C1NC[C@@H](CCCCN2C[C@H](Cc3ccccc3)N(CCC3CCCCC3)C(=O)C2=O)N(CC2CCCCC2)C1=O	none (no result: GRIN3A LBD mod)
Cc1cc(C(=O)CSc2n[nH]c(N)n2)c(C)n1-c1cc(F)ccc1F	MPTP inh 59 | MPTP counter inactive | MPTP counter DR inactive
Cc1ccc(C2(C)NC(=O)N(CC(=O)NCc3ccccc3Cl)C2=O)cc1 (stereo not drawn)	none
COc1cccc(COC(=O)Nc2ccccc2)c1OC	none (no result: GRIN3A LBD mod)
O=C(Nc1ccc(OC(F)(F)F)cc1)Oc1ccccc1N1CCOCC1	MPTP inh 88.3 | MPTP counter 81.6
O=C(Nc1nncs1)C12CC3CC(CC(Cl)(C3)C1)C2	none
CC(C)c1ccc(NC(=O)Nc2nnc([C@H]3C[C@H](O)[C@@H](CO)O3)s2)cc1	none (no result: GRIN3A LBD mod)
O=C(/C=C/Nc1cccc(O)c1)c1ccccc1	none
Cn1nc([N+](=O)[O-])c2c(-c3nc4ccccc4s3)c(N)n(C3CCCCC3)c2c1=O	MPTP inh 71.5 | MPTP counter inactive | MPTP abs DR inactive | MPTP counter DR 43.3
O=c1cc(-c2ccccc2)oc2ccccc12	none
CC(C)(C)NC[C@@H](O)COc1cccc2c1CCCC2=O	none
COc1ccc(C(=O)NCCS(=O)(=O)NCc2ccccc2)cc1	none
C/C(=N\Nc1cccc(C(=O)O)c1)c1cc2ccccc2o1	none
S=C(NCc1ccncc1)Nc1ccc(Cl)c(Cl)c1	MPTP inh 88.4 | MPTP counter 92.5
S=C(NCCc1ccc(Cl)cc1)NC1CCCC1	MPTP inh 53 | MPTP counter 78
CC(=O)c1ccc(OCC(=O)c2cc(C)n(-c3ccc4c(c3)OCO4)c2C)cc1	MPTP inh 80 | MPTP counter 85
Cc1ccccc1CC1(CO)CCCN(Cc2nc(-c3cccs3)oc2C)C1 (stereo not drawn)	none
Cc1cc(OCC(=O)OC(C)C(=O)Nc2ccc(N3CCOCC3)cc2)ccc1Cl (stereo not drawn)	none
COCOc1ccc(/C=C/C(=O)c2c(OCOC)cc(OCOC)c(CC=C(C)C)c2O)cc1OCOC	none
CCCOc1cccc(-c2cc(C(=O)N/N=C/c3cccnc3)c3ccccc3n2)c1	none
O=C1NC(=S)SC1=Cc1ccc(F)cc1	MPTP inh 81.6 | MPTP counter 84.5
S=C(NCCC(c1ccccc1)c1ccccc1)Nc1ccc(Cl)cc1	GRIN3A LBD mod 14.7, MPTP inh 93.2 | MPTP counter 75.1
Cc1sc(NC(=O)Cc2ccc3c(c2)OCO3)nc1-c1ccc2c(c1)CCN2C(=O)c1ccc(F)cc1	none
COc1cc(CCc2ccccc2)c(C(=O)O)c(O)c1C/C=C(/C)CCC=C(C)C	GRIN3A LBD mod 10.0, MPTP inh 86.6 | MPTP counter 55.7
CC(C)COc1ccc(C/C(N)=N/n2cnnc2)cc1	MPTP inh 66 | MPTP counter 54
CCOc1ccc(NC2OCC(O)C(O)C2O)c([N+](=O)[O-])c1 (stereo not drawn)	none
CCC1CCCCN1C(=O)c1ccc(OC2CCN(Cc3ccccn3)CC2)cc1 (stereo not drawn)	none
N#Cc1cccc(-c2csc(C(O)(c3ccccc3)C(F)(F)F)n2)c1 (stereo not drawn)	none (no result: GRIN3A LBD mod)
C[C@H]1CN([C@@H](C)CO)C(=O)CCCn2nncc2CO[C@@H]1CN(C)S(=O)(=O)c1ccccc1	none (no result: GRIN3A LBD mod)
COc1ccccc1NC(=O)Cn1c(CCC(=O)O)ccc1-c1ccc(C)cc1	none
O=C(c1cc(COc2cccc3cnccc23)on1)N1CCCC(CCCO)C1 (stereo not drawn)	MPTP inh 91.3 | MPTP counter 83.1
CCCCCCCCCC[n+]1cccc2c3ccccc3ccc21	MPTP inh 96 | MPTP counter 97
